PMC7966865 (Molecular Metabolism, 2021)
One block for each molecule: values may come before it.

Key:
[1] = system: endogenous FOXO1 target gene expression (G6pc, Pck1, Foxo1 mRNA) in primary hepatocytes; experiment: cAMP/Dex-induced gene expression; assay type: cell-based; settings: primary mouse hepatocytes, insulin 100 nM, 6 h; for cAMP/Dex-induced G6pc mRNA expression / cAMP/Dex-induced Pck1 mRNA expression: FOXO1 inhibitors 10 μM; for effect on Foxo1 mRNA levels: cAMP + Dex, compound 10 10 μM
Summary of the method: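 Hepatocytes from 8–10-week-old male C57/BL6 mice, plated on collagen at 200,000 cells/well, recovered 4–5 h, then serum-reduced (1% FBS M199, G418) 15–16 h. Stimulation: cAMP 100 μM + dexamethasone 1 μM, with test compound (10 μM, or 10 nM–10 μM). q-RT-PCR normalized to Ppia. For IC50: 0% = unstimulated, 100% = cAMP + Dex; 3–6 wells/concentration; 4 experiments pooled; 4-parameter fit.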

[2] = system: normal C57 mice / control mice (Foxo1 flox/flox); experiment: Pyruvate tolerance test; assay type: in vivo, mouse
[3] = system: liver-specific Foxo1 knockout (LKO) mice; experiment: Pyruvate tolerance test; assay type: in vivo, mouse; settings: three doses
Summary of the method: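 Liver-specific Foxo1 knockout mice (Albumin-Cre; Foxo1 flox/flox), male and female, were randomized by body weight and fed glucose. They received three oral doses of test compound at 10 ml/kg (8 am, 5 pm, 8 am), at 16 mg/kg in Optiform Select #8 or 30 mg/kg in 5% DMSO/95% PEG-400. After fasting, they were given sodium pyruvate 2 g/kg i.p. in saline. Tail glucose was read at 0–120 min. N = 7–15; tested once.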

[4] = system: STZ-induced diabetic mice; experiment: Chronic study in streptozotocin; assay type: in vivo, mouse
Summary of the method: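 Male C57BL/6J mice received STZ 50 mg/kg i.p. in citrate buffer pH 4.5 for 5 days, until glucose reached 300–450 mg/dL, then were randomized. Human recombinant FGF21 was given s.c. at 0.45 mg/kg daily from day 1. Test compound in Solutol HS-15:saline (5:95) was given p.o. at 32 mg/kg/dose twice daily from day 4. Readings: 6-h-fasted plasma TG (colorimetric), body weight change day 10 vs day 0, and day-11 perigonadal fat weight. N = 5–6.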

pCMV-Rluc = experiment: Non-specific activity: constitutive pCMV-Rluc reporter in HEK293 cells; assay type: cell-based; settings: Homo sapiens, HEK293, read-out: Non-specific activities pCMV-Rluc IC50
Summary of the method: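 HEK293 cells in EMEM with 1% FBS were co-transfected with IRE-firefly luciferase, constitutive CMV-Renilla luciferase and a forkhead factor or RFP control plasmid. Test compound was added immediately as a 10-point half-log series in duplicate, at 0.5% final DMSO. After 24 h, lysates were read by Dual-Glo luciferase. Relative IC50 came from a four-parameter fit, with at least two independent experiments.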

Mouse PK = assay type: in vivo
Summary of the method: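 Male ICR mice (N = 3 per route) were dosed with test compound in Solutol HS-15:saline (5:95 v/v), i.v. at 1 mg/kg or p.o. at 10 mg/kg. Blood was sampled at 0.083–24 h (8 time points) and processed to plasma. Plasma levels were measured by LC-MS/MS and used to calculate PK parameters.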

pGK-FFluc = experiment: Non-specific activity: constitutive pGK-FFluc reporter in HEK293 cells; assay type: cell-based; settings: Homo sapiens, HEK293, read-out: Non-specific activities pGK-FFluc IC50
Summary of the method: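 In the wild-type FOXO1 format, HEK293 cells in EMEM with 1% FBS were co-transfected with IRE-NanoLuc, constitutive pGK-firefly luciferase and the FOXO1-WT plasmid. Test compound was dosed right after transfection as a 10-point half-log series in duplicate, at 0.5% final DMSO. After 24 h, lysates were read by Nano-Glo Dual-Luciferase. Relative IC50 came from a four-parameter fit, with at least two experiments.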

Cell viability = assay type: cell-based; settings: human
Summary of the method: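 HEK293 cells were seeded overnight in EMEM with 1% FBS and then transfected for reporter assays. Test compound was added right after transfection as a 10-point half-log dilution in duplicate, at 0.5% final DMSO. After 24 h at 37 °C, medium taken off the cells was assayed for lactate dehydrogenase activity by LDH-Glo luminescence. At least two independent experiments were run.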

db/db mice = experiment: Chronic study in db/db mice; assay type: in vivo, mouse; settings: for ALT / AST: 6-h-fasted plasma; for hepatic histology (H&E): after 10 days of treatment; for glucose levels during ITT: day 9, i.p. insulin 0.75U/kg, all time points; for HOMA-IR index (worsening of insulin resistance over the study) / HOMA-β: calculated from fasting glucose and insulin
Summary of the method: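 Male db/db mice (C57BL/6J background), 6–7 weeks old, were acclimated for 2 weeks and randomized by weight and glucose. They received vehicle, test compound or rosiglitazone (10 mg/kg in 0.5% methylcellulose) orally for 10 days. Body weight was recorded each morning before dosing. 6-h-fasted glucose and ELISA insulin on days 0, 5 and 10 gave HOMA-IR and HOMA-β. Fasted plasma ALT/AST were measured colorimetrically. N = 6–8.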

[5] = male, ICR, mouse, plasma, iv, 1 mg/kg
[6] = male, ICR, mouse, plasma, po, 10 mg/kg

Molecule: CCn1cc(C(=O)O)c(=O)c2c(N)c(F)c(NC3CCCCC3)cc21 [AS1842856, reference compound]
cAMP/Dex-induced G6pc mRNA expression [1]: significantly suppressed
cAMP/Dex-induced Pck1 mRNA expression [1]: significantly suppressed
glucose excursion during PTT ([2]; 4-h-fasted mice, higher dose level (30 or 100 mg/kg/dose tested) p.o.): significantly lowered glucose excursion
glucose levels during PTT ([2]; overnight-fasted C57 mice and control mice, 30 mg/kg p.o., three doses): able to reduce glucose levels
glucose levels during PTT ([3]; liver Foxo1 knockouts, 30 mg/kg/dose p.o.): reduced glucose levels

Molecule: CN1CCN(c2ccc(C(=O)Nc3cc(-c4nc5ccccc5[nH]4)n[nH]3)cc2)CC1 [Compound 10, N-[3-(1H-1,3-benzodiazol-2-yl)-1H-pyrazol-5-yl]-4-(4-methylpiperazin-1-yl)benzamide]
body weight ([4]; day 10 compared to day 0): trend toward reduced body weight
reduction in perigonadal fat pad weight ([4]; end of the study (day 11)): > 50%
effect on Foxo1 mRNA levels [1]: did not affect
cAMP/Dex-induced G6pc mRNA expression [1]: significantly suppressed
cAMP/Dex-induced Pck1 mRNA expression [1]: significantly suppressed
IC50 (pCMV-Rluc): > 24 µM
glucose lowering during PTT ([2]; normal C57 mice fasted overnight (16 h), 16 mg/kg p.o., three doses): ineffective at lowering glucose
CL (Mouse PK; male ICR mice, IV 1 mg/kg): 22.7 mL/kg∗min
AUCinf (Mouse PK; male ICR mice, IV 1 mg/kg, plasma): 1.86 μM∗h
AUCinf (Mouse PK; male ICR mice, PO 10 mg/kg, plasma): 4.66 μM∗h
Vd (Mouse PK; [5]): 1.71 L/kg
half-life (Mouse PK; [5]): 73.8 min
bioavailability (Mouse PK; male, ICR, mouse, plasma, oral, 10 mg/kg): 25.5%
Cmax (Mouse PK; [6]): 1620 nM
Tmax (Mouse PK; [6]): 40.2 min
IC50 (pGK-FFluc): > 10 µM
glucose levels during PTT ([3]; LKO mice, 16 mg/kg/dose p.o.): failed to reduce glucose levels
CC50 at 24 h (Cell viability): > 24 µM
reduced food intake (trend) (db/db mice; db/db mice, follow-up study, vs vehicle): 12%
plasma TG (db/db mice; male db/db mice, 6-h-fasted): no significant effects
plasma total cholesterol (TC) (db/db mice; male db/db mice, 6-h-fasted): no significant effects
ALT (db/db mice; male db/db mice): not affected
AST (db/db mice; male db/db mice): not affected
hepatic histology (H&E) (db/db mice; male db/db mice): no apparent effect
glucose levels during ITT (db/db mice; male db/db mice): significantly reduced glucose levels
blood glucose (db/db mice; male db/db mice, p.o. twice daily, ten days): reduced blood glucose to an extent similar to the PPARγ agonist rosiglitazone
weight loss (trend) (db/db mice; male db/db mice, ten days): 5%
insulin levels (db/db mice; male db/db mice, ten days, 6 h fast): did not significantly affect
HOMA-IR index (worsening of insulin resistance over the study) (db/db mice; male db/db mice, ten days): staunched
HOMA-β (db/db mice; male db/db mice, ten days): tended to be improved

hepatic histology (H&E) (db/db mice; male db/db mice): exacerbated hepatic steatosis
Molecule: CN(CCOc1ccc(CC2SC(=O)NC2=O)cc1)c1ccccn1 (centres unmarked) [rosiglitazone, reference compound]
plasma TG (db/db mice; male db/db mice, 6-h-fasted): reduced plasma TG
ALT (db/db mice; male db/db mice): not affected
AST (db/db mice; male db/db mice): not affected
glucose levels during ITT (db/db mice; male db/db mice): significantly reduced glucose levels
body weight (db/db mice; male db/db mice, rosiglitazone 10 mg/kg, ten days): weight gain
HOMA-IR index (worsening of insulin resistance over the study) (db/db mice; male db/db mice, ten days): staunched
HOMA-β (db/db mice; male db/db mice, ten days): tended to be improved

Molecule: insulin
effect on Foxo1 mRNA levels [1]: did not affect
cAMP/Dex-induced G6pc mRNA expression [1]: significantly suppressed
cAMP/Dex-induced Pck1 mRNA expression [1]: significantly suppressed

B1: FGF21: Human recombinant FGF21 (Sino Biological), fibroblast growth factor 21 (protein, UniProt Q9NSA1 29-209, looked up)
Fibroblast growth factor 21: HPIPDSSPLLQFGGQVRQRYLYTDDAQQTEAHLEIREDGTVGGAADQSPESLLQLKALKPGVIQILGVKTSRFLCQRPDGALYGSLHFDPEACSFRELLLEDGYNVYQSEAHGLPLHLPGNKSPHRDPAPRGPARFLPLPGLPPALPEPPGILAPQPPDVGSSDPLSMVGPSQGRSPSYAS
plasma TG ([4]; 6-h fast): significantly reduced
